Reference: ChEMBL document CHEMBL4673214, “Synthesis and antibacterial bioactivities of cationic deacetyl linezolid amphiphiles” (Eur J Med Chem, 2018)
One block for each compound: values may come before it.

Experiments:
[1] = tested on: Escherichia coli; assay: Antibacterial activity against Escherichia coli ATCC 25922 assessed as reduction in bacterial growth incubated 16 to 20 hrs by CLSI-based broth microdilution method; type: functional; conditions: time 16-20 hrs
How it was run: (§1)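 Broth microdilution following CLSI, in cation-adjusted Mueller-Hinton broth. Inoculum from a 4-6 h culture (~10^8 CFU/mL), diluted to ~10^6 CFU/mL. Water stocks were serially diluted in MHB (256 to 0.5 µg/mL) and mixed 1:1 with the inoculum. Plates ran 16-20 h at 37 °C. MIC was read visually. Each concentration was tested in duplicate, and the experiment was repeated at least twice.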

[2] = tested on: Salmonella enterica; assay: Antibacterial activity against Salmonella enterica ATCC 8387 assessed as reduction in bacterial growth incubated for 16 to 20 hrs by CLSI-based broth microdilution method; type: functional; conditions: time 16-20 hrs; how it was run: as §1
[3] = tested on: Enterococcus faecalis; assay: Antibacterial activity against Enterococcus faecalis ATCC 29212 assessed as reduction in bacterial growth incubated 16 to 20 hrs by CLSI-based broth microdilution method; type: functional; conditions: time 16-20 hrs; how it was run: as §1
[4] = tested on: Staphylococcus aureus; assay: Antibacterial activity against Staphylococcus aureus ATCC 29213 assessed as reduction in bacterial growth incubated for 16 to 20 hrs by CLSI-based broth microdilution method; type: functional; conditions: time 16-20 hrs; how it was run: as §1
[5] = tested on: Enterobacteriaceae; assay: Antibacterial activity against NDM1 producing carbapenem-resistant Enterobacteriaceae clinical isolate 8 assessed as reduction in bacterial growth incubated for 16 to 20 hrs by CLSI-based broth microdilution method; type: functional; conditions: time 16-20 hrs
How it was run: (§2)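 Clinical isolates tested by broth microdilution in cation-adjusted Mueller-Hinton broth. Cultures grown 4-6 h (~10^8 CFU/mL) were diluted to ~10^6 CFU/mL and mixed 1:1 with compound serial dilutions made from 256 down to 0.5 µg/mL (pre-mixing). Plates held at 37 °C for 16-20 h, then read for growth. Each concentration run in duplicate, whole experiment at least twice.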

[6] = tested on: Klebsiella pneumoniae; assay: Antibacterial activity against carbapenem-resistant Klebsiella pneumoniae clinical isolate 10 assessed as reduction in bacterial growth incubated for 16 to 20 hrs by CLSI-based broth microdilution method; type: functional; conditions: time 16-20 hrs; how it was run: as §2
[7] = tested on: Klebsiella pneumoniae; assay: Antibacterial activity against carbapenem-resistant Klebsiella pneumoniae clinical isolate 4 assessed as reduction in bacterial growth incubated for 16 to 20 hrs by CLSI-based broth microdilution method; type: functional; conditions: time 16-20 hrs; how it was run: as §2
[8] = tested on: Klebsiella pneumoniae; assay: Antibacterial activity against carbapenem-resistant Klebsiella pneumoniae clinical isolate 2 assessed as reduction in bacterial growth incubated for 16 to 20 hrs by CLSI-based broth microdilution method; type: functional; conditions: time 16-20 hrs; how it was run: as §2
[9] = tested on: Klebsiella pneumoniae; assay: Antibacterial activity against carbapenem-resistant Klebsiella pneumoniae clinical isolate 7 assessed as reduction in bacterial growth incubated for 16 to 20 hrs by CLSI-based broth microdilution method; type: functional; conditions: time 16-20 hrs; how it was run: as §2
[10] = tested on: Enterobacteriaceae; assay: Antibacterial activity against NDM1 producing carbapenem-resistant Enterobacteriaceae clinical isolate 4 assessed as reduction in bacterial growth incubated for 16 to 20 hrs by CLSI-based broth microdilution method; type: functional; conditions: time 16-20 hrs; how it was run: as §2
[11] = tested on: Klebsiella pneumoniae; assay: Antibacterial activity against carbapenem-resistant Klebsiella pneumoniae clinical isolate 9 assessed as reduction in bacterial growth incubated for 16 to 20 hrs by CLSI-based broth microdilution method; type: functional; conditions: time 16-20 hrs; how it was run: as §2
[12] = tested on: Enterobacteriaceae; assay: Antibacterial activity against NDM1 producing carbapenem-resistant Enterobacteriaceae clinical isolate 3 assessed as reduction in bacterial growth incubated for 16 to 20 hrs by CLSI-based broth microdilution method; type: functional; conditions: time 16-20 hrs; how it was run: as §2
[13] = tested on: Staphylococcus aureus; assay: Antibacterial activity against methicillin-resistant Staphylococcus aureus clinical isolate 2 assessed as reduction in bacterial growth incubated for 16 to 20 hrs by CLSI-based broth microdilution method; type: functional; conditions: time 16-20 hrs; how it was run: as §2
[14] = tested on: Staphylococcus aureus; assay: Antibacterial activity against methicillin-resistant Staphylococcus aureus clinical isolate 9 assessed as reduction in bacterial growth incubated for 16 to 20 hrs by CLSI-based broth microdilution method; type: functional; conditions: time 16-20 hrs; how it was run: as §2
[15] = tested on: Staphylococcus aureus; assay: Antibacterial activity against methicillin-resistant Staphylococcus aureus clinical isolate 1 assessed as reduction in bacterial growth incubated for 16 to 20 hrs by CLSI-based broth microdilution method; type: functional; conditions: time 16-20 hrs; how it was run: as §2
[16] = tested on: Enterobacteriaceae; assay: Antibacterial activity against NDM1 producing carbapenem-resistant Enterobacteriaceae clinical isolate 6 assessed as reduction in bacterial growth incubated for 16 to 20 hrs by CLSI-based broth microdilution method; type: functional; conditions: time 16-20 hrs; how it was run: as §2
[17] = tested on: Staphylococcus aureus; assay: Antibacterial activity against methicillin-resistant Staphylococcus aureus clinical isolate 5 assessed as reduction in bacterial growth incubated for 16 to 20 hrs by CLSI-based broth microdilution method; type: functional; conditions: time 16-20 hrs; how it was run: as §2
[18] = Solubility of the compound in water at room temperature; type: physicochemical; conditions: buffer
[19] = tested on: Staphylococcus aureus; assay: Antibacterial activity against methicillin-resistant Staphylococcus aureus clinical isolate 7 assessed as reduction in bacterial growth incubated for 16 to 20 hrs by CLSI-based broth microdilution method; type: functional; conditions: time 16-20 hrs; how it was run: as §2
[20] = tested on: Staphylococcus aureus; assay: Antibacterial activity against methicillin-resistant Staphylococcus aureus clinical isolate 4 assessed as reduction in bacterial growth incubated for 16 to 20 hrs by CLSI-based broth microdilution method; type: functional; conditions: time 16-20 hrs; how it was run: as §2
[21] = tested on: Enterobacteriaceae; assay: Antibacterial activity against NDM1 producing carbapenem-resistant Enterobacteriaceae clinical isolate 2 assessed as reduction in bacterial growth incubated for 16 to 20 hrs by CLSI-based broth microdilution method; type: functional; conditions: time 16-20 hrs; how it was run: as §2
[22] = tested on: Enterobacteriaceae; assay: Antibacterial activity against NDM1 producing carbapenem-resistant Enterobacteriaceae clinical isolate 10 assessed as reduction in bacterial growth incubated for 16 to 20 hrs by CLSI-based broth microdilution method; type: functional; conditions: time 16-20 hrs; how it was run: as §2
[23] = tested on: Klebsiella pneumoniae; assay: Antibacterial activity against carbapenem-resistant Klebsiella pneumoniae clinical isolate 5 assessed as reduction in bacterial growth incubated for 16 to 20 hrs by CLSI-based broth microdilution method; type: functional; conditions: time 16-20 hrs; how it was run: as §2
[24] = tested on: Enterobacteriaceae; assay: Antibacterial activity against NDM1 producing carbapenem-resistant Enterobacteriaceae clinical isolate 5 assessed as reduction in bacterial growth incubated for 16 to 20 hrs by CLSI-based broth microdilution method; type: functional; conditions: time 16-20 hrs; how it was run: as §2
[25] = tested on: Staphylococcus aureus; assay: Antibacterial activity against methicillin-resistant Staphylococcus aureus clinical isolate 3 assessed as reduction in bacterial growth incubated for 16 to 20 hrs by CLSI-based broth microdilution method; type: functional; conditions: time 16-20 hrs; how it was run: as §2
[26] = tested on: Staphylococcus aureus; assay: Antibacterial activity against methicillin-resistant Staphylococcus aureus clinical isolate 8 assessed as reduction in bacterial growth incubated for 16 to 20 hrs by CLSI-based broth microdilution method; type: functional; conditions: time 16-20 hrs; how it was run: as §2
[27] = tested on: Klebsiella pneumoniae; assay: Antibacterial activity against carbapenem-resistant Klebsiella pneumoniae clinical isolate 6 assessed as reduction in bacterial growth incubated for 16 to 20 hrs by CLSI-based broth microdilution method; type: functional; conditions: time 16-20 hrs; how it was run: as §2
[28] = tested on: Enterobacteriaceae; assay: Antibacterial activity against NDM1 producing carbapenem-resistant Enterobacteriaceae clinical isolate 1 assessed as reduction in bacterial growth incubated for 16 to 20 hrs by CLSI-based broth microdilution method; type: functional; conditions: time 16-20 hrs; how it was run: as §2
[29] = tested on: Staphylococcus aureus; assay: Antibacterial activity against methicillin-resistant Staphylococcus aureus clinical isolate 10 assessed as reduction in bacterial growth incubated for 16 to 20 hrs by CLSI-based broth microdilution method; type: functional; conditions: time 16-20 hrs; how it was run: as §2
[30] = tested on: Klebsiella pneumoniae; assay: Antibacterial activity against carbapenem-resistant Klebsiella pneumoniae clinical isolate 1 assessed as reduction in bacterial growth incubated for 16 to 20 hrs by CLSI-based broth microdilution method; type: functional; conditions: time 16-20 hrs; how it was run: as §2
[31] = tested on: Klebsiella pneumoniae; assay: Antibacterial activity against carbapenem-resistant Klebsiella pneumoniae clinical isolate 8 assessed as reduction in bacterial growth incubated for 16 to 20 hrs by CLSI-based broth microdilution method; type: functional; conditions: time 16-20 hrs; how it was run: as §2
[32] = tested on: Enterobacteriaceae; assay: Antibacterial activity against NDM1 producing carbapenem-resistant Enterobacteriaceae clinical isolate 7 assessed as reduction in bacterial growth incubated for 16 to 20 hrs by CLSI-based broth microdilution method; type: functional; conditions: time 16-20 hrs; how it was run: as §2
[33] = tested on: Klebsiella pneumoniae; assay: Antibacterial activity against carbapenem-resistant Klebsiella pneumoniae clinical isolate 3 assessed as reduction in bacterial growth incubated for 16 to 20 hrs by CLSI-based broth microdilution method; type: functional; conditions: time 16-20 hrs; how it was run: as §2
[34] = tested on: Staphylococcus aureus; assay: Antibacterial activity against methicillin-resistant Staphylococcus aureus clinical isolate 6 assessed as reduction in bacterial growth incubated for 16 to 20 hrs by CLSI-based broth microdilution method; type: functional; conditions: time 16-20 hrs; how it was run: as §2
[35] = tested on: Enterobacteriaceae; assay: Antibacterial activity against NDM1 producing carbapenem-resistant Enterobacteriaceae clinical isolate 9 assessed as reduction in bacterial growth incubated for 16 to 20 hrs by CLSI-based broth microdilution method; type: functional; conditions: time 16-20 hrs; how it was run: as §2

- MIC [1]: > 128 mg/L
- MIC [2]: > 128 mg/L
- MIC [3]: > 128 mg/L
- MIC [4]: > 128 mg/L
SMILES: NC[C@H]1CN(c2ccc(N3CCOCC3)c(F)c2)C(=O)O1

SMILES: CCCCCCCCCCCC[N+](C)(C)CC(=O)NC[C@H]1CN(c2ccc(N3CCOCC3)c(F)c2)C(=O)O1.[Cl-]
- MIC [5]: 16 mg/L
- MIC [6]: 64 mg/L
- MIC [7]: 64 mg/L
- MIC [8]: 32 mg/L
- MIC [9]: 64 mg/L
- MIC [10]: 64 mg/L
- MIC [11]: 64 mg/L
- MIC [12]: 64 mg/L
- MIC [13]: 8 mg/L
- MIC [14]: 8 mg/L
- MIC [15]: 4 mg/L
- MIC [16]: 16 mg/L
- MIC [17]: 4 mg/L
- MIC [1]: 16 mg/L
- solubility [18]: Soluble
- MIC [19]: 4 mg/L
- MIC [20]: 16 mg/L
- MIC [21]: > 64 mg/L
- MIC [22]: 32 mg/L
- MIC [2]: 16 mg/L
- MIC [3]: 4 mg/L
- MIC [23]: 64 mg/L
- MIC [24]: 32 mg/L
- MIC [25]: 2 mg/L
- MIC [4]: 8 mg/L
- MIC [26]: 8 mg/L
- MIC [27]: 32 mg/L
- MIC [28]: > 64 mg/L
- MIC [29]: 8 mg/L
- MIC [30]: 32 mg/L
- MIC [31]: 32 mg/L
- MIC [32]: 32 mg/L
- MIC [33]: 64 mg/L
- MIC [34]: 4 mg/L
- MIC [35]: 16 mg/L
